Measurements as given in ChEMBL document CHEMBL1124433 (J Med Chem, 1989).

Key:
[1] = test system: DNA topoisomerase 1 (Bos taurus); assay: Concentration that produces 50% DNA cleavage mediated by topoisomerase I; neg= negative is no enzyme mediated DNA cleavage at the highest conc tested at 50 uM
L1210 [2] = assay: Concentration that inhibits the proliferation of L1210 cells by 50%; format: functional, cell-based; details: Mus musculus
How it was run: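 L1210 murine leukemia cells were incubated with drug at various concentrations for 60 min at 37 °C. Colonies were stained with tetrazolium and counted; cloning efficiency is 8-10%. IC50 is the drug concentration in the agar giving 50% fewer colonies.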

[3] = test system: DNA topoisomerase 1 (Bos taurus); assay: Concentration that produces 50% DNA cleavage mediated by DNA topoisomerase I; neg= negative is no enzyme mediated DNA cleavage at the highest conc tested at 50 uM
L1210 [4] = assay: Non-protein associated single strand breaks, measured after cell lysis in the absence of proteinase K treatment at 2 uM concentration of the compound; format: functional, Mus musculus
How it was run: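 L1210 cells exposed to drug for 1 h, then alkaline elution. Cells lysed without proteinase K treatment to score single-strand breaks not bound to protein. Expressed as rad equivalents.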

L1210 [5] = assay: Protein associated single strand breaks, measured after cell lysis and proteinase K treatment at 2 uM concentration of the compound; format: functional, Mus musculus
How it was run: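 L1210 cells exposed to drug for 1 h, then alkaline elution. Lysis followed by proteinase K treatment to score protein-associated single-strand breaks. Expressed as rad equivalents.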

L1210 [6] = assay: Protein associated single strand breaks, measured after cell lysis and proteinase K treatment at 10 uM concentration of the compound; format: functional, Mus musculus
How it was run: (§1)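 L1210 cells were exposed to compound for 1 h and DNA strand breaks were measured by alkaline elution, expressed as rad equivalents. Protein-associated breaks were read after cell lysis plus proteinase K treatment. Non-protein-associated breaks were read after lysis without proteinase K.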

L1210 [7] = assay: Non-protein associated single strand breaks, measured after cell lysis in the absence of proteinase K treatment at 10 uM concentration of the compound; format: functional, Mus musculus
How it was run: as §1

[8] = test system: DNA topoisomerase 1 (Bos taurus); assay: Concentration that produces 50% DNA cleavage mediated by DNA topoisomerase I
L1210 [9] = assay: Protein associated single strand breaks, measured after cell lysis and proteinase K treatment at 20 uM concentration of the compound; format: functional, Mus musculus
How it was run: as §1

L1210 [10] = assay: Non-protein associated single strand breaks, measured after cell lysis in the absence of proteinase K treatment at 20 uM concentration of the compound; format: functional, Mus musculus
How it was run: as §1

L1210 [11] = assay: Protein associated single strand breaks, measured after cell lysis and proteinase K treatment at 35 uM concentration of the compound; format: functional, Mus musculus
How it was run: as §1

L1210 [12] = assay: Non-protein associated single strand breaks, measured after cell lysis in the absence of proteinase K treatment at 3.5 uM concentration of the compound; format: functional, Mus musculus
How it was run: as §1

L1210 [13] = assay: Non-protein associated single strand breaks, measured after cell lysis in the absence of proteinase K treatment at 35 uM concentration of the compound; format: functional, Mus musculus
How it was run: as §1

Row | SMILES | IC50 (L1210 [2]) | CC50 [3] | also measured
1 | CC[C@@]1(O)C(=O)SCc2c1cc1n(c2=O)Cc2cc3ccccc3nc2-1 | 2900 nM | – | CC50 [1]: Negative
2 | CC[C@H]1C(=O)OCc2c1cc1n(c2=O)Cc2cc3ccccc3nc2-1 | 590 nM | Negative | –
3 | O=C1OCc2c1cc1n(c2=O)Cc2cc3ccccc3nc2-1 | > 5900 nM | Negative | –
4 | CCC1(O)OCc2c1cc1n(c2=O)Cc2cc3ccccc3nc2-1 (configuration not stated) | > 5900 nM | – | CC50 [1]: Negative
5 | CCC1OC(=O)c2c1cc1n(c2=O)Cc2cc3ccccc3nc2-1 (configuration not stated) | > 5900 nM | Negative | –
6 | CC[C@@]1(O)C(=O)OCc2c1cc1n(c2=O)Cc2cc3ccccc3nc2-1 [CAMPTOTHECIN] | 14 nM | – | Radiation equivalent (L1210 [4]): 240; Radiation equivalent (L1210 [5]): 342
7 | CC[C@@]1(O)C(=O)NCc2c1cc1n(c2=O)Cc2cc3ccccc3nc2-1 | > 2000 nM | Negative | Radiation equivalent (L1210 [6]): <100; Radiation equivalent (L1210 [7]): <100
8 | CC[C@@](O)(C(=O)NC(C)C)c1cc2n(c(=O)c1CO)Cc1cc3ccccc3nc1-2 | – | – | CC50 [8]: 5000 nM
9 | C=C1CC(CC)(c2cc3n(c(=O)c2C)Cc2cc4ccccc4nc2-3)OC1=O (configuration not stated) | 94 nM | – | Radiation equivalent (L1210 [9]): <100; CC50 [1]: Negative; Radiation equivalent (L1210 [4]): <100; Radiation equivalent (L1210 [5]): <100; Radiation equivalent (L1210 [10]): 1360
10 | CC[C@@]1(OC(C)=O)C(=O)OCc2c1cc1n(c2=O)Cc2cc3ccccc3nc2-1 | 390 nM | Negative | –
11 | O=c1c2cocc2c(O)c2n1Cc1cc3ccccc3nc1-2 | 92 nM | Negative | Radiation equivalent (L1210 [11]): <100; Radiation equivalent (L1210 [12]): 175; Radiation equivalent (L1210 [13]): 1000
12 | CC[C@]1(O)c2cc3n(c(=O)c2COC1O)Cc1cc2ccccc2nc1-3 (some centres not stated) | 2700 nM | Negative | Radiation equivalent (L1210 [6]): <100; Radiation equivalent (L1210 [7]): <100
13 | CC[C@@](O)(C(=O)O)c1cc2n(c(=O)c1CO)Cc1cc3ccccc3nc1-2 | 14 nM | – | CC50 [8]: 900 nM
